Hits are enriched below; roughly 2.7% of the tested compounds scored in any of these assays.
DENV2 CPE rescue – inhibitors of DENV2 cytopathic effect, primary screen, cell-based, plate reader, single concentration; CPE inhibition, % at 9.99 µM; DENV2-infected cells, cytopathic effect rescue; AID 651640, 2012; 350,000 compounds, 1.7% hits; in the data active = CPE inhibition above about 20%, passing the limit was not always enough; inconclusive = no clear call, values can overlap the other calls; tested in BHK-21 cells;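 also: 0% = median of neutral control wells and 100% = median of positive control wells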
S100A4 MyoIIA – inhibitors of S100A4-myosin IIA peptide binding, primary screen, biochemical, fluorescence polarization, TAMRA-MyoIIA peptide | inhibition, % at 10.7 µM | 360,000 compounds, 0.14% hits;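 active = mean inhibition of at least 70% across replicates, with every replicate also reaching that level; inconclusive = mean inhibition reaches 70% but some replicates fall short; inactive = mean inhibition below 70%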
Target sequence (P26447 whole entry, looked up): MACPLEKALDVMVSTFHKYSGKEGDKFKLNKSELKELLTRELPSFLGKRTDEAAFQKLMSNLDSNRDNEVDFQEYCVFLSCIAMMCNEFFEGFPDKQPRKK
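Test system: S100A4 monomer protein; Medium: HEPES pH 7.2 with CaCl2, KCl, NaCl, DTT, Triton; Probe or stimulus: TAMRA-labelled myosin IIA heavy-chain peptide probe, 5 nM; Doses: one dose per compound; Times: polarization read 5 min after assay mix addition, stable 5–60 min; Benchmarks: neutral control DMSO, positive control TFP.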
MLL AF4-AF9 inh – inhibitors of AF4 peptide binding to AF9, primary screen, biochemical, AlphaScreen, biotin-AF4 peptide, FLAG-AF9, single point; 350,000 compounds, 0.47% hits; inhibition, % at 10 µM;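 active = every replicate reaching a set inhibition limit, whatever the replicate mean, cut at about 25% in these data; inconclusive = mean inhibition reaches that limit but some replicates miss it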;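 also: 0% = plate neutral control median and 100% = total signal loss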
Target sequence (P42568 whole entry, looked up): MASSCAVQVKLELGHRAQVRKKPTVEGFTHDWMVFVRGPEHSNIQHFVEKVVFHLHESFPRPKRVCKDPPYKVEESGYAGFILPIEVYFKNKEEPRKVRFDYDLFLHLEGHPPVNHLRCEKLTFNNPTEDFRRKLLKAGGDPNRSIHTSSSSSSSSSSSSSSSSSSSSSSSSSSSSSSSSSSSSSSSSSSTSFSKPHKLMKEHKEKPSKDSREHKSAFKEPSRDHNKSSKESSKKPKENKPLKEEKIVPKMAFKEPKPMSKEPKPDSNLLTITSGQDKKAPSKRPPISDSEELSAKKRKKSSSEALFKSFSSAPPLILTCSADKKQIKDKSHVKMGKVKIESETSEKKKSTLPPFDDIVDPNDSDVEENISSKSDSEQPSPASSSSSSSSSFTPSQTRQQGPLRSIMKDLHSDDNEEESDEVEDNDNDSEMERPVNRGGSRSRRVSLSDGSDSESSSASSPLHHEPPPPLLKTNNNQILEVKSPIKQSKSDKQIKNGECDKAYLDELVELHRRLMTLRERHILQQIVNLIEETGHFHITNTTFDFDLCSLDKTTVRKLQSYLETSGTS
SIRT5 block – SIRT5 desuccinylase inhibitors, primary screen, biochemical, fluorescence imaging, single point, set 5; NAD-dependent protein deacylase sirtuin-5, mitochondrial (Homo sapiens), Q9NXA8; Purified SirT5, succinyl-peptide AMC, trypsin-coupled fluorescence; inhibition, % at 15 µM; 330,000 compounds, 1.1% hits; AID 652115, 2013; in the data active = inhibition above about 15%; inconclusive = no clear call, values can overlap the other calls
CaV13 FRET inh – Primary screen for inhibitors of IQ motif and Ca2+-dependent inactivation inhibitor domain binding in CACNA1D, Förster resonance energy transfer in living cells, …; HEK cells, CFP/YFP FRET ICDI-IQ, plate reader, 10 min; percent FRET-ratio fall versus neutral wells; inhibition, % at 12.3 µM; 340,000 compounds, 0.098% hits; AID 743397;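 active = mean replicate inhibition of at least 30% and at least 1% of replicates passing that level; inconclusive = only one of the two criteria is met; inactive = neither criterion is met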;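 also: 0% = median of the neutral control wells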
* = called active by the depositor; ? = inconclusive; . = no result shown; ! = repeats disagree.

SMILES	DENV2 CPE rescue	S100A4 MyoIIA	MLL AF4-AF9 inh	SIRT5 block	CaV13 FRET inh
CCc1noc(C)c1C(=O)OCC(=O)NCc1ccc(Cl)cc1	8.1	-3.5	-0.3	18.2*	-6.1
CC1=C(C(=O)N(C)C)CC(CC(=O)NC2CCCCC2)C(=O)N1Cc1ccc(C(C)(C)C)cc1 (configuration not stated)	42.9*	2.2	-2.6	-1.0	-1.3
C[C@H]1CN([C@@H](C)CO)C(=O)c2cc(C#CCC3CCCC3)cnc2O[C@H]1CN(C)C(=O)c1cnccn1	9.6	-23.1	-6.1	23.6*	.
CC(=O)Nc1ccc(S(=O)(=O)NC2=C(N3CCN(Cc4ccccc4)CC3)C(=O)c3ccccc3C2=O)cc1	-2.8	-10.8	40.6*	-2.3	-5.7
CCOC(=O)C1=C(CN2CCSCC2)NC(=O)NC1c1cccc([N+](=O)[O-])c1 (configuration not stated)	11.8	0.7	-5.8	0.2	-8.9
CCOC(=O)[C@]12CCC=C1N(CCC1=CCCCC1)C(=O)[C@H](CC(=O)NCCCCc1ccccc1)C2	85.1*	-1.6	0.5	0.6	-3.1
Cc1cc(O)cc(=O)n1-c1ccc(Cl)c(C(F)(F)F)c1	2.8	-5.7	.	.	.
O=C(C[C@@H]1C[C@H]2c3cc(NS(=O)(=O)c4ccc(F)cc4)ccc3O[C@H]2[C@H](CO)O1)NCc1cc(F)ccc1F	-2.1	9.1	2.4	-2.7	.
CC(=O)c1c(C)[nH]c(C(=O)OCC(=O)Nc2cc(S(=O)(=O)N3CCCC3)ccc2Cl)c1C	.	.	.	.	-6.2
O=C(CCN1CCCCC1)NCC[C@H]1CC[C@@H](NC(=O)c2ccc(F)cc2)[C@@H](CO)O1	-11.5	1.3	-3.8	-1.2	.
C[C@H]1CN([C@@H](C)CO)C(=O)Cc2cc(NS(=O)(=O)c3ccc(Cl)cc3)ccc2O[C@@H]1CN(C)Cc1ccc(Oc2ccccc2)cc1	0.4	-50.2	1.8	17.4*	.
CN(C)C(=O)c1cccc(-c2ccc3c(c2)[C@@H]2[C@@H](CCN2C(=O)Cc2ccncc2)[C@@H](CO)N3)c1	104.0*	.	.	.	.
CC(C)NC(=O)N(C)C[C@@H]1Oc2cc(C#CC3CC3)ccc2S(=O)(=O)N([C@H](C)CO)C[C@@H]1C	-0.4	9.0	-3.1	3.3	.
Oc1ccc2c(c1)OCC1(O)Cc3cc(O)c(O)cc3C21 (configuration not stated)	-7.1	-0.5	25.9*	2.0	.
O=C1NC(=S)/C(=C\c2ccc(-c3ccccc3Cl)o2)S1	.	.	.	.	-5.9
O=C(C[C@@H]1CC[C@@H](NC(=O)CC2CC2)[C@@H](CO)O1)NCC(F)(F)F	61.8*	20.1	2.6	-0.2	.
COc1ccc(NC(=O)Nc2ccc3c(c2)[C@@H]2C[C@@H](CC(=O)NCc4ccncc4)O[C@H](CO)[C@@H]2O3)cc1	3.7	-23.4	0.6	-2.7	.
COc1ccc(NC(=O)N(C)C[C@H]2Oc3ccc(NC(=O)CCN4CCOCC4)cc3C(=O)N([C@H](C)CO)C[C@@H]2C)cc1	51.5*!	1.8	-1.0	3.9	-4.8
O=C(Cc1cccc(C(F)(F)F)c1)Nc1ccc(S(=O)(=O)N2CCCC2)cc1	79.0*	-6.0	-1.0	1.1	-6.3
CN1CCN(C(=O)C[C@H]2CC[C@H]3[C@@H](COC[C@H](O)CN3CC3CC3)O2)CC1	0.0	3.8	-3.5	-0.1	.
COc1ccc(C(=O)C[C@@H]2OC[C@H](C(C)C)N2S(=O)(=O)c2ccc(C)cc2)cc1OC	1.4	-0.9	-1.4	.	-10.3
OCCN1CCN(CC/C=C2/c3ccccc3Sc3ccc(Cl)cc32)CC1	8.6	2.5	?	1.9	-5.0
COC(=O)c1nc(Cl)c(Cl)c(N)c1Cl	4.0	-5.2	-1.8	16.6*	-2.1
Clc1ccc(-c2ccn[nH]2)cc1	0.0	-4.3	-0.6	-0.2	-5.3
CCCNC(=O)NC[C@H]1[C@H](c2ccc(C3=CCCC3)cc2)[C@H](CO)N1C(C)=O	-1.0	.	.	.	.
SMILES	DENV2 CPE rescue	S100A4 MyoIIA	MLL AF4-AF9 inh	SIRT5 block	CaV13 FRET inh
O=C(C[C@H]1C[C@H]2c3cc(NC(=O)C4CCC4)ccc3O[C@H]2[C@@H](CO)O1)NCc1ccccc1	14.1	2.1	0.3	1.4	.
COCC(=O)Nc1ccc2c(c1)OC[C@H](C)N(CCC(F)(F)F)C[C@@H](C)[C@@H](OC)CN(C)C2=O	-12.7	5.3	1.1	0.8	.
O=[N+]([O-])c1cc(Cl)ccc1N1CCN(c2cccc(C(F)(F)F)c2)CC1	.	.	.	.	-5.3
CNc1cncc(-c2cccc(C(C)=O)c2)n1	31.3*	1.2	-0.2	1.1	-6.6
Cc1ccccc1-c1ccc2c(c1)O[C@H](CN(C)C(=O)Nc1ccccc1)[C@@H](C)CN([C@H](C)CO)S2(=O)=O	14.8	11.6	-0.8	9.3	.
C[C@H]1CN([C@@H](C)CO)C(=O)Cc2cc(NC(=O)CCN3CCOCC3)ccc2O[C@H]1CN(C)CC1CCCCC1	-1.0	-2.4	0.2	20.3*	.
C/C=C/c1ccc([C@H]2[C@@H](CO)N3C(=O)CN(S(=O)(=O)c4cccc(F)c4)C[C@H]23)cc1	4.1	3.4	1.2	1.5	.
CN1C[C@@H](O)COC[C@H]2O[C@@H](CC(=O)NC3CCCC3)CC[C@@H]21	?	-0.7	-1.3	1.1	.
CCNC(=O)C[C@@H]1CC[C@H]2[C@@H](COC[C@@H](O)CN2S(=O)(=O)c2ccccc2F)O1	23.0*	-5.1	6.2	2.9	.
O=C(COC(=O)CSc1ccc([N+](=O)[O-])cc1)NCc1cccs1	-4.8	-2.8	-5.1	15.5*	-5.8
COc1ccc(NC(=O)Nc2ccc3c(c2)CC(=O)N([C@H](C)CO)C[C@H](C)[C@H](CN(C)S(=O)(=O)c2ccc(Cl)cc2)O3)cc1	-3.6	5.1	1.0	-3.0	.
CC(=Nc1ccccc1)c1sc2ccccc2c1O	-8.2	-7.0	25.8*	-2.8	-7.9
C[C@H]1CCCCO[C@H](CN(C)C(=O)Nc2ccccc2)[C@@H](C)CN([C@@H](C)CO)C(=O)c2cc(NC(=O)Nc3ccc(C(F)(F)F)cc3)ccc2O1	59.8*	.	-4.8	-3.1	.
Cc1cccc(NC(=O)CNC(=O)c2ccccc2Cl)n1	3.1	99.3*	1.8	0.2	-5.6
O=C(COc1ccccc1[N+](=O)[O-])N/N=C/c1ccc(OC(=O)c2ccco2)cc1	9.8	0.4	0.8	.	-4.6

Bioassay records as filed in PubChem BioAssay.
